According to ChEMBL document CHEMBL1126582, “Symmetry-based inhibitors of HIV protease. Structure-activity studies of acylated 2,4-diamino-1,5-diphenyl-3-hydroxypentane and 2,5-diamino-1,6-diphenylhexane-3,4-diol” (J Med Chem, 1993):
≈ marks a conversion by molar mass, not a printed value. Each block holds one compound with its values, some of them ahead of it.

How the values were obtained:
[1] = t1/2 in rats after IV dose (5 mg/kg); assay type: ADME, organism-based; conditions: rat, in vivo
How it was run: (§1)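 Rats in groups of eight: four dosed 5 mg/kg intravenously, four 10 mg/kg orally. Dosing solutions were 5 mg/mL in 20% ethanol/5% glucose in water with 2 molar equiv HCl (1 equiv HCl or 2 equiv methanesulfonic acid for some). Terminal t1/2 from the IV arm (n = 4). Cmax was the peak plasma level after oral dosing (n = 4). Bioavailability was AUCoral/2 × AUCiv over 0-6 h.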

[2] = tested on: Human immunodeficiency virus 1; assay: Compound was tested in vitro for inhibition of cytopathic effect of HIV-1 3B in MT-4 lymphocytes; assay type: functional, organism-based
How it was run: (§2)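 MT-4 lymphocytes were infected with HIV-1 3B at an MOI of either 0.001 or 0.032 tissue culture infective dose per cell. EC50 is the concentration preventing 50% of viral cytopathic effect, from a single triplicate assay. No effect means no activity up to 100 μM or up to the cytotoxic concentration.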

[3] = target: Human immunodeficiency virus type 1 protease (Human immunodeficiency virus 1, UniProt Q72874); assay: Inhibition of purified recombinant HIV-1 protease in a fluorogenic assay
How it was run: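 Purified recombinant HIV-1 protease, with cleavage of the fluorogenic substrate DABCYL-[…]-Pro-Ile-Val-Gln-EDANS as read-out. Value is the inhibitor concentration giving 50% inhibition of protease activity.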

[4] = Cmax in rat plasma after oral dose (10 mg/kg); assay type: ADME, organism-based; parameters: dose 10 mg/kg, route oral; how it was run: as §1
[5] = In vitro for cytotoxicity in MT-4 lymphocytes in the absence of HIV infection; assay type: cell-based, MT4; conditions: human
How it was run: (§3)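 Uninfected MT-4 lymphocytes were cultured with compound. CC50 is the concentration at which 50% of cells remain viable.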

[6] = % bioavailability in rat after oral dose (10 mg/kg) 0 - 6 h.; assay type: ADME, organism-based; conditions: in vivo; how it was run: as §1
[7] = Estimated solubility (buffer pH 7.4); assay type: ADME; conditions: read-out: S
How it was run: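 Solubility was estimated in pH 7.4 phosphate buffer.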

[8] = tested on: Human immunodeficiency virus 1; assay: In vitro for inhibition of cytopathic effect of HIV-1 3B in MT-4 lymphocytes.; assay type: functional, organism-based; how it was run: as §2
[9] = tested on: MT4; assay: In vitro for cytotoxicity in MT-4 lymphocytes in the absence of HIV infection.; assay type: functional; conditions: Homo sapiens; how it was run: as §3
[10] = Cmax in plasma after oral dose (10 mg/kg); assay type: ADME, organism-based; parameters: dose 10 mg/kg, route oral; how it was run: as §1
[11] = tested on: MT4; assay: Compound was tested in vitro for inhibition of cytopathic effect of HIV-1 3B in MT-4 lymphocytes; No effect; assay type: functional, cell-based, Homo sapiens; how it was run: as §2

SMILES: CC(C)[C@H](NC(=O)OCc1ccncc1)C(=O)N[C@@H](Cc1ccccc1)C(O)[C@H](Cc1ccccc1)NC(=O)[C@H](NC(=O)OCc1ccncc1)C(C)C (stereo partly specified)
half-life [1]: 0.57 h | EC50 [2]: 10 µM | IC50 [3]: 0.026 µM | Cmax [4]: 200 nM | CC50 [5]: > 100 µM | bioavailability [6]: 0.9% | solubility [7]: 7.8 µg/mL (≈ 10.6 µM)

SMILES: CC(C)[C@H](NC(=O)OCc1ccccn1)C(=O)N[C@@H](Cc1ccccc1)C(O)[C@H](Cc1ccccc1)NC(=O)[C@H](NC(=O)OCc1ccccn1)C(C)C (stereo partly specified)
EC50 [8]: 4.5 µM | half-life [1]: 1.9 h | CC50 [9]: 57 µM | IC50 [3]: 0.0048 µM | Cmax [10]: 1600 nM | bioavailability [6]: 19% | solubility [7]: 51 µg/mL (≈ 69 µM)

SMILES: CC(C)[C@H](NC(=O)N1CCN(C)CC1)C(=O)N[C@@H](Cc1ccccc1)[C@@H](O)[C@H](Cc1ccccc1)NC(=O)[C@H](NC(=O)OCc1ccccc1)C(C)C
half-life [1]: 1.1 h | IC50 [3]: 0.028 µM | EC50 [11]: Not Active | Cmax [4]: 250 nM | CC50 [5]: 55 µM | bioavailability [6]: 13% | solubility [7]: 141 µg/mL (≈ 193 µM)

SMILES: CC(C)[C@H](NC(=O)OCCN1CCCC1)C(=O)N[C@@H](Cc1ccccc1)[C@@H](O)[C@H](Cc1ccccc1)NC(=O)[C@H](NC(=O)OCc1ccccc1)C(C)C
IC50 [3]: 0.014 µM | EC50 [11]: Not Active | CC50 [5]: 21 µM | solubility [7]: 19 µg/mL (≈ 25.5 µM)

SMILES: CC(C)[C@H](NC(=O)C1Cc2ccccc2CN1)C(=O)N[C@@H](Cc1ccccc1)C(O)[C@H](Cc1ccccc1)NC(=O)[C@H](NC(=O)C1Cc2ccccc2CN1)C(C)C (stereo partly specified)
IC50 [3]: 0.0071 µM | EC50 [11]: Not Active | CC50 [5]: 6.4 µM

SMILES: CC(C)[C@H](NS(=O)(=O)N(C)Cc1ccccn1)C(=O)N[C@@H](Cc1ccccc1)[C@H](O)[C@H](O)[C@H](Cc1ccccc1)NC(=O)[C@H](NS(=O)(=O)N(C)Cc1ccccn1)C(C)C
EC50 [8]: 43 µM | half-life [1]: 1.5 h | IC50 [3]: 0.038 µM | Cmax [4]: 1160 nM | CC50 [5]: 65 µM | bioavailability [6]: 11% | solubility [7]: 40 µg/mL (≈ 46.1 µM)

SMILES: CC(C)[C@H](NC(=O)N(C)Cc1cccnc1)C(=O)N[C@@H](Cc1ccccc1)[C@H](O)[C@H](O)[C@H](Cc1ccccc1)NC(=O)[C@H](NC(=O)N(C)Cc1cccnc1)C(C)C
EC50 [8]: 1.4 µM | half-life [1]: 1.3 h | CC50 [9]: > 100 µM | IC50 [3]: < 0.001 µM | Cmax [10]: 520 nM | bioavailability [6]: 17% | solubility [7]: 91 µg/mL (≈ 114 µM)

SMILES: CC(C)[C@H](NC(=O)OCc1cccnc1)C(=O)N[C@@H](Cc1ccccc1)C(O)[C@H](Cc1ccccc1)NC(=O)[C@H](NC(=O)OCc1cccnc1)C(C)C (stereo partly specified)
EC50 [8]: 6.3 µM | half-life [1]: 0.31 h | CC50 [9]: 62 µM | IC50 [3]: 0.0068 µM | Cmax [10]: 220 nM | bioavailability [6]: 2.1% | solubility [7]: 18 µg/mL (≈ 24.4 µM)

SMILES: CC(C)[C@H](NS(=O)(=O)N(C)Cc1ccccn1)C(=O)N[C@@H](Cc1ccccc1)[C@@H](O)[C@@H](O)[C@H](Cc1ccccc1)NC(=O)[C@H](NS(=O)(=O)N(C)Cc1ccccn1)C(C)C
IC50 [3]: 0.24 µM | EC50 [11]: Not Active | CC50 [5]: 52 µM | solubility [7]: 23 µg/mL (≈ 26.5 µM)

SMILES: CC(C)[C@H](NS(=O)(=O)N(C)Cc1ccccn1)C(=O)N[C@@H](Cc1ccccc1)C(O)[C@H](Cc1ccccc1)NC(=O)[C@H](NS(=O)(=O)N(C)Cc1ccccn1)C(C)C (stereo partly specified)
half-life [1]: 1.4 h | IC50 [3]: 1.3 µM | EC50 [11]: Not Active | Cmax [4]: 2100 nM | CC50 [5]: 32 µM | bioavailability [6]: 21% | solubility [7]: 11 µg/mL (≈ 13.1 µM)

SMILES: CC(C)[C@H](NC(=O)OCC1CCCN(C)C1)C(=O)N[C@@H](Cc1ccccc1)[C@@H](O)[C@H](Cc1ccccc1)NC(=O)[C@H](NC(=O)OCc1ccccc1)C(C)C (stereo partly specified)
IC50 [3]: 0.013 µM | EC50 [11]: Not Active | CC50 [5]: 17 µM | solubility [7]: 31 µg/mL (≈ 40.9 µM)

SMILES: CC(C)[C@H](NS(=O)(=O)N(C)Cc1ccccn1)C(=O)N[C@@H](Cc1ccccc1)[C@@H](O)[C@H](O)[C@H](Cc1ccccc1)NC(=O)[C@H](NS(=O)(=O)N(C)Cc1ccccn1)C(C)C
IC50 [3]: 0.071 µM | EC50 [11]: Not Active | CC50 [5]: 56 µM | solubility [7]: 30 µg/mL (≈ 34.6 µM)

SMILES: CC(C)[C@H](NS(=O)(=O)CCc1ccncc1)C(=O)N[C@@H](Cc1ccccc1)[C@@H](O)[C@@H](O)[C@H](Cc1ccccc1)NC(=O)[C@H](NS(=O)(=O)CCc1ccncc1)C(C)C
EC50 [2]: 17 µM | IC50 [3]: 0.0057 µM | CC50 [5]: > 100 µM | solubility [7]: 5.6 µg/mL (≈ 6.69 µM)

EC50 [2]: 1.5 µM | IC50 [3]: < 0.001 µM | solubility [7]: 331 µg/mL (≈ 403 µM)
SMILES: CC(C)[C@H](NC(=O)N(C)Cc1cscn1)C(=O)N[C@@H](Cc1ccccc1)[C@H](O)[C@@H](O)[C@H](Cc1ccccc1)NC(=O)[C@H](NC(=O)N(C)Cc1csc(N)n1)C(C)C
CC50 [5]: > 100 µM

SMILES: CC(C)[C@H](NC(=O)OCc1ccncc1)C(=O)N[C@@H](Cc1ccccc1)[C@@H](O)[C@H](Cc1ccccc1)NC(=O)[C@H](NC(=O)OCc1ccccc1)C(C)C
EC50 [2]: 10 µM | IC50 [3]: 0.007 µM | CC50 [5]: > 100 µM | solubility [7]: 0.8 µg/mL (≈ 1.08 µM)

EC50 [2]: 2.3 µM | IC50 [3]: < 0.001 µM | solubility [7]: 184 µg/mL (≈ 220 µM)
SMILES: CC(C)[C@H](NC(=O)N(C)Cc1csc(N)n1)C(=O)N[C@@H](Cc1ccccc1)[C@@H](O)[C@H](O)[C@H](Cc1ccccc1)NC(=O)[C@H](NC(=O)N(C)Cc1csc(N)n1)C(C)C
CC50 [5]: > 100 µM

SMILES: CC(C)[C@H](NC(=O)N(C)Cc1ccccn1)C(=O)N[C@@H](Cc1ccccc1)C(O)[C@H](Cc1ccccc1)NC(=O)[C@H](NC(=O)N(C)Cc1ccccn1)C(C)C (stereo partly specified)
EC50 [8]: 25 µM | half-life [1]: 0.45 h | CC50 [9]: > 100 µM | IC50 [3]: 0.043 µM | Cmax [10]: 1500 nM | bioavailability [6]: 11% | solubility [7]: 167 µg/mL (≈ 218 µM)
